Measured values taken from the RNAGym collection of RNA variant scans (doi:10.1126/science.aae0568).
This sample holds only a part of the variants without activity.

B1: tRNA (parent)
chain: GUUCCGUUGGCGUAAUGGUAACGCGUCUCCCUCCUAAGGAGAAGACUGCGGGUUCGAGUCCCGUACGGAACG

Variants of: B1
Test: yeast fitness relative to wild type (ratio to wild type); higher = fitter; tRNA-Arg(CCU), competitive growth, 37 C, YPD
Summary of the method: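 Start and end populations of a pooled competition were compared by 100-nucleotide paired-end sequencing of gene amplicons. The Saccharomyces cerevisiae strains carried tRNA-Arg(CCU) gene variants at the native genomic locus, synthesised with a 3% per-site mutation rate at 69 sites, and competed in YPD at 37°C for 24 hours in six parallel replicates. Darwinian fitness relative to wild type was based on the change in genotype frequencies. Genotypes required ≥ 100 starting reads, and estimates < 0.5 were set to 0.5.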

**Q.** With GUUGCGUUGGCGUAAUGGUAACGCGUCUCCCUCCUAAGGAGAAGACUGCGGGUUCGAGUCCCGUACGGAACG [C4G] as the variant, how does the yeast fitness read?
**A.** 1.01

**Q.** For GGUCCGUUGGCGUAAUGGUAACGCGUCUCCCUCCUAAGCAGAAGACUGCGGGUUCGAGUCCCGUACGGAACG [U2G G39C], which yeast fitness is on record?
**A.** 0.715

**Q.** With GUUCCAUUGGCGUACUGGUUACGCGUCUCCCUCCUUAGAAGAAGACUGCGGGUUCGAGUCCCGUACGGAACG [G6A A15C A20U A36U G39A] as the variant, how does the yeast fitness read?
**A.** ≤ 0.5

**Q.** For GUUGCGUUGGCGUAAUGGUAACGCAUCUCCCUCCUAAGGAGAAGACUGCGAGUUCGAGUCCCGUACGGAACG [C4G G25A G51A], which yeast fitness is on record?
**A.** ≤ 0.5

**Q.** Which yeast fitness does the source give for GUUCCGUUGGCGUAAUGGUAUCGCGUCUCCCUCCUAUGGAGAAGACUGCGGGUUCGAGUGCCGUACGGAACG [A21U A37U C60G] here?
**A.** 0.608

**Q.** Which yeast fitness does the source give for GUUCCGUAGGCGUCAUGGUAACGCGUCUCCAUCCUAAGGAGAAGACUGCGGGUUCGAGUCCCGUACGGAACG [U8A A14C C31A] here?
**A.** 0.571

**Q.** With GUUCCGUUGGCGUAAUGGUAACGCGUCUCCCUGCUAAGGAGAAGACUGCGGGUUCGAGUCUCGUACGGAACG [C33G C61U] as the variant, how does the yeast fitness read?
**A.** 0.711

**Q.** With GUUGCGUUGGCGUAAUAGUAACGCGUCUCCCUCCUAAGGGGAAGACUGCGGGUUCGAGUCCCGUACGGAACG [C4G G17A A40G] as the variant, how does the yeast fitness read?
**A.** ≤ 0.5

**Q.** Which yeast fitness does the source give for GUUCCGUAGGCGUAAUGGUAACGCGUCUCCCUCCCAAGGAGCAGACUGCGGGUUCGAGUCCCGUACAGAACG [U8A U35C A42C G67A] here?
**A.** 0.568

**Q.** Which yeast fitness does the source give for GUUCCGUUGGCGUAUUGGUAACGCGUCUCCCUCCUAACAAGACGACUGCGGGUUCGAGAUCCGUACGGAACG [A15U G38C G39A A43C U59A C60U] here?
**A.** ≤ 0.5

**Q.** Which yeast fitness does the source give for GUUCCGUUGGCGUAAUGCUAACGCGUCUCCCUCCUAAGGAGAAGACUGCGGGUUCGAGUCCGGUACUGAACG [G18C C62G G67U] here?
**A.** ≤ 0.5

**Q.** With GUUCCGUUGGCGUAAUGGUAAUGCGUCUCCCUCCUAAGGAGAAGACUGCGGGUUCGAGUCCCGUACGGCACG [C22U A69C] as the variant, how does the yeast fitness read?
**A.** 0.876

**Q.** For GUUCCGUUGGCGUAAUGGUAACGCGUCUCCCUCCUUAGGAGAAGACUGCGGGUUCGAGUUCCGUACGGAACG [A36U C60U], which yeast fitness is on record?
**A.** 0.566

**Q.** With GUUCCGUUGGCGUACUGGUAACGCGUCUCCCUUCUAAGGAGAAGACGGUGGCUUCGAGUCCCGUACGGAGCG [A15C C33U U47G C49U G52C A70G] as the variant, how does the yeast fitness read?
**A.** 0.585

**Q.** With GUUCCGUUGGCGUAAUGGUAACGCGUCUCCCUCCUAAGGAGAAGACUGCGAGUUCGAGUCAGGUACGGAACG [G51A C61A C62G] as the variant, how does the yeast fitness read?
**A.** ≤ 0.5

**Q.** For GUUCCGUUAGCGUAAUGGUAACGCGGCUCACUCCUAAGGAGAAGACUGCGGGUUCGAGUCCCGUACGGAACG [G9A U26G C30A], which yeast fitness is on record?
**A.** 0.636

**Q.** For GUUCCGUUGGCGUAAUGGUAACGCCUCUACCUCCUAAGGAGAAGACUACGGGGUCGAGUCCCGUACGGAACG [G25C C29A G48A U53G], which yeast fitness is on record?
**A.** ≤ 0.5

**Q.** Which yeast fitness does the source give for GUUCCGUUGGCGUAAUGGUAACGGGUCUCCCUCCUAAGGAGAAGACUGGGGGUUCGAGUCCCGUACAGCACG [C24G C49G G67A A69C] here?
**A.** 0.521

**Q.** Which yeast fitness does the source give for GUUCCGUUGGCGUAAUGGUAACGCAUCUCCUUCCUACGGAGAAGACUGCGGCUUCGAGUCCCGUACGGAACG [G25A C31U A37C G52C] here?
**A.** ≤ 0.5

**Q.** For GUUCCGUUGGCGUAAUGGUAACGCGUCUCCCCCCUAAGGAGAAGACUGCGGGUUCGAGUCCCGUUCAGAACG [U32C A65U G67A], which yeast fitness is on record?
**A.** 0.646

**Q.** With GUUCCGUUGGCGUAAUGGUAACGCGUCUCCCUACUAAGGAGAAGACUGCGGGUUCGAGUCCCGUACGGAACG [C33A] as the variant, how does the yeast fitness read?
**A.** 0.795

**Q.** With GUCCCGUUGGCGUAAUGGUAACGCGUGUCCCUCCUAAGGAGAAGCCUGCGGGUUCGAGUCCCGUACGGAACG [U3C C27G A45C] as the variant, how does the yeast fitness read?
**A.** ≤ 0.5

**Q.** With GUUCCGUUGGCGUAAUGGCAACGCGUCUCCCUCCUAAGGAGAAGACUGCGGGCUCGAGUCACGUACGAAACG [U19C U53C C61A G68A] as the variant, how does the yeast fitness read?
**A.** ≤ 0.5

**Q.** With GUUCUGUUGGCGUAAUGGUAACGCGUCUCCCUACUAAGGAGAAGACUGCGGGUUCGAGUCCCGUACGGAACG [C5U C33A] as the variant, how does the yeast fitness read?
**A.** 0.737

**Q.** Which yeast fitness does the source give for GUUCCGUUGGCGUAUUGGUGACGCGUCUCCCUCCUACGGAGAAGACUGCGGGUUCGAGUCCCGUACGGAACG [A15U A20G A37C] here?
**A.** ≤ 0.5

**Q.** For GAUAGGUUGGCGUAAUGGUAACGCGUCUCCCUCCUAAGGAGAAGACUGCGGGUUCGAGUCCCGUGCGGAACG [U2A C4A C5G A65G], which yeast fitness is on record?
**A.** ≤ 0.5

**Q.** For GUUCCGUUGGCGUAAUGGUAACGCGCCUCCCUCCUAAGGAGAAGACUGCGGGUUCGAGUGCCGUACGGAACG [U26C C60G], which yeast fitness is on record?
**A.** 0.642

**Q.** For GUUCCGUUGGCGUAAUGGUAACGCGUCUCCCUCCUAAGGAGUGGACUCCGGGAUCGAGUCCCGUACGGCACG [A42U A43G G48C U53A A69C], which yeast fitness is on record?
**A.** 0.589

**Q.** For GUUCCGUUGGCGUAAUGGUAACGCGUCUCCCUUCUAAGGAGAUGACUGGCGGUUCGAGUCUCGCAUGGAACG [C33U A43U C49G G50C C61U U64C C66U], which yeast fitness is on record?
**A.** ≤ 0.5

**Q.** For GUUCGGUUGGCGUAAUGGUCACGCGUCUCCCUCCUAAGGAGAAGACUGCGGGUUCGAGUCCCGUACGGAACG [C5G A20C], which yeast fitness is on record?
**A.** 0.813

**Q.** With GUUCCGUAGACGUAAUGGUAACGCGUCUCCCUCCUAAGAAGAAGACUGCGGGUUCGAGUCCCGUACGGAACG [U8A G10A G39A] as the variant, how does the yeast fitness read?
**A.** 0.626

**Q.** Which yeast fitness does the source give for GUUCCGUUGGCGUAAUGGCAACGCGUCUCCCUCCUGAGGAGAAGACUGCGGGUUCGAGUCCCGUACGGAACG [U19C A36G] here?
**A.** 1.01

**Q.** With GUUCCGUUGGCGUAAUGGUAACGCGUCUCCCUCCUAAGGAGAAGACUGCGGGUUCGAAUCCCGUACGCAACG [G58A G68C] as the variant, how does the yeast fitness read?
**A.** 1.01

**Q.** For GUUCCGUUGGCGUAAUAGUAACGCGUCUCCCUCCUAAGGAGAAGACUGCGGGUUCGAGUCCCAUACGGAACG [G17A G63A], which yeast fitness is on record?
**A.** 0.744

**Q.** With GUUCCGUUGGCGUAAUGGUAACGCGUCUCCCUCCUAAGGAGAAGAUUGCGGGUUUGAGUCCCGUACGGAACG [C46U C55U] as the variant, how does the yeast fitness read?
**A.** 0.823

**Q.** With GUUCCGUUGGCGUAUUGAUAACGCGUCUCCCUGCUAAGGAGCAGACUGCGGGUUCGAGUCCCGUACGGAACG [A15U G18A C33G A42C] as the variant, how does the yeast fitness read?
**A.** ≤ 0.5

**Q.** With GUUCCGUUGGCGUAAUGGUAACGCGUCCCCCUCCUAAGGACAAGACUGAGGGUUCGAGUCCCGUACGGAACG [U28C G41C C49A] as the variant, how does the yeast fitness read?
**A.** ≤ 0.5

**Q.** For GUUCCGUUGGCGUAAUGGUAACGCGUCUCGCUCUUAAGGAGUAGACUGCGGGUUCGAGUCCCGUACGAAACG [C30G C34U A42U G68A], which yeast fitness is on record?
**A.** ≤ 0.5
